High-throughput results from PubChem.
Sampled rows, rich in hits. Any-hit rate of the full collection: about 2.5%.
TRPC4 potent: allosteric potentiators of mouse TRPC4 channel. Q9QUQ5. HEK293 TRPC4beta/mu-opioid, DAMGO EC20, Fluo-4 Ca2+ flux; active compounds read high. B-score at 10 µM. 310,000 tested, 0.42% active. AID 2227;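 active = B-score of calcium response area above 5 SD of library B-scores, with initial fluorescence ratio within 5 SD of library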
TRPC6 inhibitor: mouse TRPC6 channel inhibition; Q61143; B-score at 10 µM; HEK293-TRPC6, membrane potential dye, ACh-evoked depolarization; active compounds read low; 310,000 tested, 1.1% active;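 active = B-score under library mean minus 3 SD, initial fluorescence not abnormally high, positive integrated signal ratio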;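 also: B-score derived from integrated fluorescence ratio over the kinetic read; more negative B-score means stronger inhibition of depolarization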
Target sequence (Q61143 whole entry, looked up): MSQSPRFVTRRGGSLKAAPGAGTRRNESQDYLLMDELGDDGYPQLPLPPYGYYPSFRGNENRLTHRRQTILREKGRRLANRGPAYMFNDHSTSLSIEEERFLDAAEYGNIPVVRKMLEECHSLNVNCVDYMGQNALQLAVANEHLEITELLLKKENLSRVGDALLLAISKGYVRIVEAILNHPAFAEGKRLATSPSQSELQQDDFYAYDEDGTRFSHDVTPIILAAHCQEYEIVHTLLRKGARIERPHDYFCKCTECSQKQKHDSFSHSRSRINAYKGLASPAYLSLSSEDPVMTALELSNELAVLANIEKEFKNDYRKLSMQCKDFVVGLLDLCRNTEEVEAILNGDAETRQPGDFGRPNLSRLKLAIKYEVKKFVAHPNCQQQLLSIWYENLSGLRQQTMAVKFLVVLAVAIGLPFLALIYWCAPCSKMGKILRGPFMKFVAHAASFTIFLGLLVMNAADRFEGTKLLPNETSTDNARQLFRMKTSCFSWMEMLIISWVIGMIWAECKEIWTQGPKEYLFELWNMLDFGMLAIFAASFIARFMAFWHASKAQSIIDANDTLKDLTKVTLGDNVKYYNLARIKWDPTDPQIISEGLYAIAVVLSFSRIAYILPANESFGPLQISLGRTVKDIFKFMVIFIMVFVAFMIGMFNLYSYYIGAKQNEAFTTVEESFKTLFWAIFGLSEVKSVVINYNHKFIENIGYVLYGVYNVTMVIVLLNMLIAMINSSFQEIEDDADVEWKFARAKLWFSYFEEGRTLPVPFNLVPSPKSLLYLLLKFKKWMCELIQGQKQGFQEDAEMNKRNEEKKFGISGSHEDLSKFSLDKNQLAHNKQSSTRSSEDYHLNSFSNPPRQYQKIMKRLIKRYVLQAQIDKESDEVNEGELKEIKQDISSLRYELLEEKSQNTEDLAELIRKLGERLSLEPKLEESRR
TRPC6 activator: activates the mouse TRPC6 cation channel. HEK293-TRPC6 membrane potential dye fluorescence; active compounds read high. AID 2550. 310,000 tested, 0.13% active. B-score at 10 µM. Q61143;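 active = B-score of the integrated fluorescence ratio above library mean plus 3 SD, and starting fluorescence ratio within library mean plus 5 SD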;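 also: higher score means more depolarization so channel activation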
TRPC4 act: activators of mouse TRPC4 channel; B-score at 10 µM; AID 2237; 310,000 tested, 0.49% active; Q9QUQ5; HEK293 TRPC4beta/mu-opioid, Fluo4 calcium fluorescence; active compounds read high;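 active = B-score above 5 SD of library B-scores, and initial fluorescence ratio not above library mean plus 5 SD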;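 also: positive B-score marks a calcium rise read as TRPC4 activation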
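Incubation: 45 min room-temperature Fluo4 loading, 110 s read / System: HEK293 cells stably co-expressing mouse TRPC4beta and mu-opioid receptor / Signal: Fluo4 fluorescence, kinetic / Control set: buffer (low) and maximal DAMGO (high) / Measure: integrated baseline-normalised fluorescence ratio, converted to per-well B score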
TRPC4 inh: TRPC4 (mouse) channel inhibition | HEK293 TRPC4beta/mu-opioid, DAMGO-evoked Fluo4 calcium flux; active compounds read low | B-score at 10 µM | Q9QUQ5 | AID 2247 | 300,000 tested, 0.39% active;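 active = B-score over 3 SD under the library average, no early fluorescence shift, positive overall ratio signal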
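Material: HEK293 cells with stable TRPC4beta plus mu-opioid receptor expression / Probe or stimulus: DAMGO in two steps, submaximal then maximal / Compound: single concentration per test compound / Technique: kinetic Fluo4 fluorescence imaging of calcium influx / Read-out: per-well B score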
Platelet DG rel: platelet dense granule release activity; human platelet-rich plasma, SFLLRN dense granule ATP release, luminescence; inhibition, %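 (compounds screened at 7.5 µM in platelet-rich plasma)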; 300,000 tested, 0.22% active; AID 1663;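 active = mean replicate score, as percent of positive control, at or above 50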
HEK293 TRPC6 ctr: counter-screen for TRPC6 modulators: effect in parental HEK293 cells | shares compounds with TRPC6 inhibitor | membrane potential dye fluorescence | membrane potential signal change, % at 10 µM | 2,400 tested, 51% active | AID 488924;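 active = membrane potential signal moves up or down beyond 5 SD from buffer-only wells, on both duplicate plates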
HEK293 MPD ctr 2: second counter-screen for TRPC6 modulators: effect in parental HEK293 cells; 2,400 tested, 14% active; AID 488926; membrane potential dye fluorescence; after compound, maximal acetylcholine stimulation; inhibition, % at 10 µM; shares compounds with TRPC6 inhibitor;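 active = membrane potential signal drops by more than 5 SD from the mean control signal, in both duplicate plates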
TRPC4/MOR mod: selectivity of TRPC6 modulators against mouse TRPC4. HEK293 TRPC4/mu-opioid, membrane potential fluorescence. percent change from control (negative = decrease, positive = increase), % at 10 µM. 2,400 tested, 69% active. shares compounds with TRPC6 inhibitor;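 active = membrane potential signal moved up or down beyond 5 SD of buffer control wells, in both duplicate plates, actives on both sides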
TRPC4 ctr inh 2: mouse TRPC4 off-target activity of TRPC6 modulators, second screen; shares compounds with TRPC6 inhibitor; HEK293 TRPC4/mu-opioid, membrane potential dye fluorescence; stimulated with maximal-effect DAMGO; inhibition, % at 10 µM; 2,400 tested, 55% active; AID 488928;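 active = drop in membrane potential signal beyond 5 SD of the control wells in both duplicate plates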;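 also: TRPC4 counter screen for TRPC6 hits run under conditions tuned for TRPC6 not TRPC4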
TRPC6 inh conf: mouse TRPC6 inhibitor confirmation. shares compounds with TRPC6 inhibitor. HEK293-TRPC6, membrane potential dye, ACh-evoked depolarization. inhibition, % at 10 µM. 3,300 tested, 43% active. AID 488960;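 active = fluorescence ratio falls more than 5 SD below the full-stimulation control mean, in both duplicate runs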;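 also: integrated fluorescence ratio of peak minus minimum over baseline after agonist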
TRPC6 act confirm: mouse TRPC6 activator confirmation | shares compounds with TRPC6 inhibitor | HEK293-TRPC6 membrane potential dye fluorescence, FDSS | activation, % at 10 µM | 2,800 tested, 11% active | AID 488961;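 active = ratio signal rise beyond 5 SD above unstimulated control wells' mean, seen in both duplicate runs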
Of the large screens only hits and unclear results are named; the others gave an inactive call (follow-up assays come after a bar, where shown).

Cc1ccc[n+](CC(=O)c2cc3ccccc3oc2=O)c1	TRPC6 inhibitor -6.5 | HEK293 TRPC6 ctr -76% | HEK293 MPD ctr 2 inactive | TRPC4/MOR mod -22% | TRPC4 ctr inh 2 inactive | TRPC6 inh conf 70% | TRPC6 act confirm inactive
COc1ccccc1N1CCN(C2CCCCC2NS(=O)(=O)c2ccc(Cl)cc2)CC1 (stereo unspecified)	none
Cc1cc(NC(=O)CSc2nnc(-c3ccccc3)c(-c3ccccc3)n2)no1	none
Cc1nn(C(=O)c2cc([N+](=O)[O-])ccc2Cl)c(C)c1Br	none
CCOC(=O)c1c(NC(=O)c2cccc(N3C(=O)CCC3=O)c2)sc2c1CCN(CC)C2	TRPC6 inhibitor -6.27 | HEK293 TRPC6 ctr inactive | HEK293 MPD ctr 2 inactive | TRPC4/MOR mod inactive | TRPC4 ctr inh 2 28.5% | TRPC6 inh conf inactive | TRPC6 act confirm inactive
Cc1ccc(S(=O)(=O)N2CCCCC2)cc1NC(=O)COC(=O)c1ccc(O)cc1	none
COc1cccc2c1nc(C)c1cc(C)oc12	TRPC6 inhibitor -5.8 | HEK293 TRPC6 ctr -316% | HEK293 MPD ctr 2 inactive | TRPC4/MOR mod -54% | TRPC4 ctr inh 2 42% | TRPC6 inh conf inactive | TRPC6 act confirm inactive
CCOC(=O)CSc1nc2ccsc2c(=O)n1C1CCN(C(=O)OCC)CC1	TRPC6 inhibitor -6.8, TRPC6 activator 15 | HEK293 TRPC6 ctr 133% | HEK293 MPD ctr 2 inactive | TRPC4/MOR mod 34% | TRPC4 ctr inh 2 inactive | TRPC6 inh conf inactive | TRPC6 act confirm 60%
CCOC(=O)c1sc(NC(=O)CSc2n[nH]c(-c3ccncc3)n2)c(C#N)c1C	none
CC(NC(=O)c1ccco1)c1cccc2ccccc12 (stereo unspecified)	none
CS(=O)(=O)N(CC(=O)N1CCN(c2ccccc2)CC1)Cc1ccc(Cl)cc1	TRPC6 inhibitor -5.6 | HEK293 TRPC6 ctr inactive | HEK293 MPD ctr 2 inactive | TRPC4/MOR mod 13% | TRPC4 ctr inh 2 inactive | TRPC6 inh conf inactive | TRPC6 act confirm inactive
CCOC(=O)c1c(C)n(-c2ccccc2)c2ccc(O)c(CN(C)C)c12	TRPC6 inhibitor -6.51 | HEK293 TRPC6 ctr -90.5% | HEK293 MPD ctr 2 inactive | TRPC4/MOR mod -17.5% | TRPC4 ctr inh 2 65.0% | TRPC6 inh conf 69.0% | TRPC6 act confirm inactive
O=C(CN1CCN(c2ccccc2F)CC1)NC(=O)NCc1ccccc1	TRPC6 inhibitor -5.1 | HEK293 TRPC6 ctr inactive | HEK293 MPD ctr 2 inactive | TRPC4/MOR mod inactive | TRPC4 ctr inh 2 inactive | TRPC6 inh conf inactive | TRPC6 act confirm inactive
Nc1ccc(N=Nc2ccccc2O)c(N)c1	TRPC6 inhibitor -6.5 | HEK293 TRPC6 ctr -174% | HEK293 MPD ctr 2 inactive | TRPC4/MOR mod 28% | TRPC4 ctr inh 2 98% | TRPC6 inh conf inactive | TRPC6 act confirm inactive
CCN(CC)C(=O)N1CCn2c(nc3ccccc32)C1	TRPC6 inhibitor -5.5 | HEK293 TRPC6 ctr inactive | HEK293 MPD ctr 2 inactive | TRPC4/MOR mod 12% | TRPC4 ctr inh 2 inactive | TRPC6 inh conf inactive | TRPC6 act confirm inactive
CCn1c(=O)c2sccc2n(Cc2cc(C(=O)OC)ccc2OC)c1=O	none
O=C(CSc1nnc(NC(=O)c2ccccc2)s1)NCc1ccco1	none
Cc1ccc(S(=O)(=O)NCCNC(=O)c2ccc(C)nc2)cc1	TRPC6 inhibitor -6.3 | HEK293 TRPC6 ctr inactive | HEK293 MPD ctr 2 inactive | TRPC4/MOR mod inactive | TRPC4 ctr inh 2 inactive | TRPC6 inh conf inactive
O=C(NCC(c1cccs1)N1CCOCC1)c1ccccc1NS(=O)(=O)c1ccc(Cl)c([N+](=O)[O-])c1 (stereo unspecified)	none
COc1ccc(OCC(O)CNC2CCCC2)cc1 (stereo unspecified)	none
O=C(Nc1cc(C(F)(F)F)cc(C(F)(F)F)c1)c1ccc(Cn2cc(C(F)(F)F)ccc2=O)cc1	none
O/C(=C\c1nc2ccccc2nc1/C=C(\O)c1ccccc1)c1ccccc1	TRPC6 activator 13 | HEK293 TRPC6 ctr 268% | HEK293 MPD ctr 2 inactive | TRPC4/MOR mod inactive | TRPC4 ctr inh 2 inactive | TRPC6 inh conf inactive | TRPC6 act confirm inactive
Clc1ccc(CNC2CCN(Cc3ccccc3)CC2)cc1	TRPC6 inhibitor -6 | HEK293 TRPC6 ctr inactive | HEK293 MPD ctr 2 inactive | TRPC4/MOR mod inactive | TRPC4 ctr inh 2 55% | TRPC6 inh conf inactive
O=C(Nc1ccccc1C(=O)O)c1ccc(NC(=O)c2ccc(Br)o2)cc1	TRPC6 activator 16.6 | HEK293 TRPC6 ctr 190.0% | HEK293 MPD ctr 2 inactive | TRPC4/MOR mod 27.0% | TRPC4 ctr inh 2 inactive | TRPC6 inh conf inactive | TRPC6 act confirm 93.5%
Cc1ccc(N2C(=O)SC(Cc3ccccc3)C2=O)cc1 (stereo unspecified)	none
O=C(CNCc1ccccc1)Nc1cccc(Cl)c1Cl	TRPC6 inhibitor -6.2 | HEK293 TRPC6 ctr inactive | HEK293 MPD ctr 2 inactive | TRPC4/MOR mod 14% | TRPC4 ctr inh 2 41% | TRPC6 inh conf inactive
Cc1cc(C)nc(NC(N)=NCCc2c[nH]c3ccccc23)n1	TRPC6 inhibitor -4.99 | HEK293 TRPC6 ctr -222.5% | HEK293 MPD ctr 2 inactive | TRPC4/MOR mod -42.5% | TRPC4 ctr inh 2 46.0% | TRPC6 inh conf 54.5% | TRPC6 act confirm inactive
Cc1cc(N2CCN(c3ccc(C(F)(F)F)cc3[N+](=O)[O-])CC2)c2ccccc2n1	TRPC6 inhibitor -6.3 | HEK293 TRPC6 ctr inactive | HEK293 MPD ctr 2 inactive | TRPC4/MOR mod -12% | TRPC4 ctr inh 2 67% | TRPC6 inh conf inactive | TRPC6 act confirm inactive
CC(=O)Nc1ccc(S(=O)(=O)N2CCN(c3cc(C(F)(F)F)ccn3)CC2)cc1	none
CCN1CCN(c2cc(C)c3cc(NC(=O)c4ccc(Br)o4)ccc3n2)CC1	TRPC6 inhibitor -5.5, TRPC4 inh -6 | HEK293 TRPC6 ctr inactive | HEK293 MPD ctr 2 inactive | TRPC4/MOR mod -12% | TRPC4 ctr inh 2 42% | TRPC6 inh conf inactive | TRPC6 act confirm inactive
COc1ccc(-c2cc(C(F)(F)F)c3c(N)c(C(=O)NCCSC)sc3n2)cc1	none
